We go through three molecules from ChEMBL document CHEMBL3259739, “Synthesis and structure-activity relationship of trisubstituted thiazoles as Cdc7 kinase inhibitors” (Eur J Med Chem, 2014).

The structures appear in SMILES notation.

Assay [1] addresses Serine/threonine-protein kinase Nek6 (Homo sapiens) (UniProt Q9HC98). As to the kind of experiment: Inhibition of NEK6 (unknown origin) at 1 uM relative to control; values are per cent of control.
Assay [2] has as its target T1, Serine/threonine-protein kinase 4 (Homo sapiens) (UniProt Q13043).
T1 sequence (whole entry): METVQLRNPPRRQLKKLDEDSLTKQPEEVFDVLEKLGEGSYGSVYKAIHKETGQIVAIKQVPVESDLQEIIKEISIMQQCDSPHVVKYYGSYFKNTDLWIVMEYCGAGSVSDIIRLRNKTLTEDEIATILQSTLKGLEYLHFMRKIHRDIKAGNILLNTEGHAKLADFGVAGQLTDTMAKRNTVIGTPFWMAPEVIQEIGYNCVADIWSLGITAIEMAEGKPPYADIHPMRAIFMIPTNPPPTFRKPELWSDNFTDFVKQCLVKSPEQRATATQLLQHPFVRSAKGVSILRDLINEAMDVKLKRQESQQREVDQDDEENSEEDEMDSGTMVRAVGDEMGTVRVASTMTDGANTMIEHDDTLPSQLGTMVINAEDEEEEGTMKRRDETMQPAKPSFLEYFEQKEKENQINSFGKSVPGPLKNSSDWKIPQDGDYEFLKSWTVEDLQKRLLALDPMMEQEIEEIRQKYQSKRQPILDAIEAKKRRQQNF
As to the kind of experiment: Inhibition of MST2 (unknown origin) at 1 uM relative to control; values are per cent of control.

Assay [3] concerns the target T2, Dual specificity mitogen-activated protein kinase kinase 5 (Homo sapiens) (UniProt Q13163).
T2 sequence (whole entry): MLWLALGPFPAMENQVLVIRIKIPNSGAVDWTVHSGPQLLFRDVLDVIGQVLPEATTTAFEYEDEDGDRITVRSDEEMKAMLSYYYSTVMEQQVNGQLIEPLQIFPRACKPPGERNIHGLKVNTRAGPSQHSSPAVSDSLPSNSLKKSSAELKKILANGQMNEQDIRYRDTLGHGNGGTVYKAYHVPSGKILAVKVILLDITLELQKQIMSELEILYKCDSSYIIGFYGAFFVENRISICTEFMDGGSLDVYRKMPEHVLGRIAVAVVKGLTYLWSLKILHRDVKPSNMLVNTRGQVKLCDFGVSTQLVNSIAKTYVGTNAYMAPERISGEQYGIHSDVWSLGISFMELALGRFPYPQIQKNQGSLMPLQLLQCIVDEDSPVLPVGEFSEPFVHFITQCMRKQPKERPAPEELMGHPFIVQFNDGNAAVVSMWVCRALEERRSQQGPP
As to the kind of experiment: Inhibition of MEK5 (unknown origin) at 1 uM relative to control; values are per cent of control.

The target in assay [4] is Insulin-like growth factor 1 receptor (Homo sapiens) (UniProt P08069). As to the kind of experiment: Inhibition of IGF1R (unknown origin) at 1 uM relative to control; values are per cent of control.
Insulin-like growth factor 1 receptor (Homo sapiens), sequence (P08069 31-736 limits assumed): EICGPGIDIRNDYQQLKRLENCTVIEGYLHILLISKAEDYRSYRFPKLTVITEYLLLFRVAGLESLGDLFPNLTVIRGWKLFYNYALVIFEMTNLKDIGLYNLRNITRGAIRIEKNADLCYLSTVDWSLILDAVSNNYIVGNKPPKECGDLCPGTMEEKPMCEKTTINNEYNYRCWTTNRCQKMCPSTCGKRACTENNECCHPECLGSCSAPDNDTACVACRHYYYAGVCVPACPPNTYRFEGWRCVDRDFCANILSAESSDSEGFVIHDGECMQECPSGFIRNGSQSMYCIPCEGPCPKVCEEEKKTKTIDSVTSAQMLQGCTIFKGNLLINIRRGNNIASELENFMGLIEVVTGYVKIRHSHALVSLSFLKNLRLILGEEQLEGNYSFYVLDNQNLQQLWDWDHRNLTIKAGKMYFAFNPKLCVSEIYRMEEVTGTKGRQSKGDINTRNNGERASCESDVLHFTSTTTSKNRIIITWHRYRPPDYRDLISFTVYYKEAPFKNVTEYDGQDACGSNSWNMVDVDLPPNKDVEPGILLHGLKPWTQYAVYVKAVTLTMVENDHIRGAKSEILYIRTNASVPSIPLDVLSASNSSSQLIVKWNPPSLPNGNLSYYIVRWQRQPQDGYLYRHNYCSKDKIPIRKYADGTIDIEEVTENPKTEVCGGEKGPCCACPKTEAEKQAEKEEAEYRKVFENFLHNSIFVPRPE
Insulin-like growth factor 1 receptor (Homo sapiens), sequence (P08069 741-1367 limits assumed): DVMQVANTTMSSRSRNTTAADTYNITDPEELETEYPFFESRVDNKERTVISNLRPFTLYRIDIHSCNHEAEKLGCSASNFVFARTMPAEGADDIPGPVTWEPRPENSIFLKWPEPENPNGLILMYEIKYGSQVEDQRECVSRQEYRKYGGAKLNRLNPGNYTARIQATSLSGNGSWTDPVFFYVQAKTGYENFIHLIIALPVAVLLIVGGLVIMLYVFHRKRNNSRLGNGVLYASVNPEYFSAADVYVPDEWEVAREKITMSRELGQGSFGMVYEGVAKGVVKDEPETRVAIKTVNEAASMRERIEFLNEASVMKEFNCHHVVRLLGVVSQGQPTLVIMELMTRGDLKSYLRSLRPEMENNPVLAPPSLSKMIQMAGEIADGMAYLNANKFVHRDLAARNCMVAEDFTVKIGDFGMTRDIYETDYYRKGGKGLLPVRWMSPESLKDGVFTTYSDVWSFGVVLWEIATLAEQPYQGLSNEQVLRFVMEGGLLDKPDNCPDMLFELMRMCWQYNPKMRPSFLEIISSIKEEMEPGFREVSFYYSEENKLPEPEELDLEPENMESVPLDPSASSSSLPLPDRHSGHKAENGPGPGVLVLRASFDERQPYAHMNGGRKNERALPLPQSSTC
Assay [5] addresses MAP kinase-activated protein kinase 2 (Homo sapiens) (UniProt P49137). As to the kind of experiment: Inhibition of MAPKAPK2 (unknown origin) at 1 uM relative to control; values are per cent of control.
For assay [6], the target named is Protein-tyrosine kinase 6 (Homo sapiens) (UniProt Q13882). The experiment in a line: Inhibition of BRK (unknown origin) at 1 uM relative to control; values are per cent of control.
Protein-tyrosine kinase 6 (Homo sapiens), sequence (Q13882 whole entry, looked up): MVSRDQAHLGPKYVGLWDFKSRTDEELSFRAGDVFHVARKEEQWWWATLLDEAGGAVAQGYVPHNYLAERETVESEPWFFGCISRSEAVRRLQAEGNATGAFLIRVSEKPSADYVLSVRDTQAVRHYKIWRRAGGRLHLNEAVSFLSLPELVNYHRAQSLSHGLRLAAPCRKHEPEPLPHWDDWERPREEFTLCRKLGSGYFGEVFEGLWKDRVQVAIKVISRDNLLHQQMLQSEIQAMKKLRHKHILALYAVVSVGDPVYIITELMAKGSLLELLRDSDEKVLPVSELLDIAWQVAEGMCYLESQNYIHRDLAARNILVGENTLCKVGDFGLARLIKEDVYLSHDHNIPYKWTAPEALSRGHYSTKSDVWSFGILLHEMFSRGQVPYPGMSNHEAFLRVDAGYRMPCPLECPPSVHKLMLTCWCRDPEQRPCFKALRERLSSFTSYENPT
The target in assay [7] is Serine/threonine-protein kinase 33 (Homo sapiens) (UniProt Q9BYT3). The experiment in a line: Inhibition of STK33 (unknown origin) at 1 uM relative to control. To be noted: values are per cent of control. An outline of the steps: (§1)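 KinomeSCAN competitive binding panel of 100 kinases; compounds tested at 1 µM in duplicate; read-out is percent […] control.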
Serine/threonine-protein kinase 33 (Homo sapiens), sequence (Q9BYT3 whole entry, looked up): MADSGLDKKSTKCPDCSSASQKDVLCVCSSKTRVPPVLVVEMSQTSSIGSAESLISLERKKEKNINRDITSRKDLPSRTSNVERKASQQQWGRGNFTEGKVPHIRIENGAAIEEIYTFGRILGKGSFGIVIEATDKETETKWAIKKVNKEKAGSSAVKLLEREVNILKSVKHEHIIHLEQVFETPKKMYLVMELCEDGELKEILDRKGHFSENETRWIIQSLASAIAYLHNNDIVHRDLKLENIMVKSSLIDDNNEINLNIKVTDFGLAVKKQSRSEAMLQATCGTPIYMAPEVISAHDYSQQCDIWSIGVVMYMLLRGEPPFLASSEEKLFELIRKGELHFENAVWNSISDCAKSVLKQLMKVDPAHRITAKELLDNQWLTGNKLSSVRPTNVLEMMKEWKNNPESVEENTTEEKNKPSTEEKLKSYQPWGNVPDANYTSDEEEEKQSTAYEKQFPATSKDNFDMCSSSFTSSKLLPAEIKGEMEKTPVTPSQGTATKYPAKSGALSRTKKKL

The target in assay [8] is Phosphatidylinositol 4,5-bisphosphate 3-kinase catalytic subunit alpha isoform (Homo sapiens) (UniProt P42336). As to the kind of experiment: Inhibition of PIK3CA (unknown origin) at 1 uM relative to control. To be noted: values are per cent of control. An outline of the steps:
as §1

For assay [9], the target named is T3, Dual specificity mitogen-activated protein kinase kinase 3 (Homo sapiens) (UniProt P46734).
T3 sequence (whole entry): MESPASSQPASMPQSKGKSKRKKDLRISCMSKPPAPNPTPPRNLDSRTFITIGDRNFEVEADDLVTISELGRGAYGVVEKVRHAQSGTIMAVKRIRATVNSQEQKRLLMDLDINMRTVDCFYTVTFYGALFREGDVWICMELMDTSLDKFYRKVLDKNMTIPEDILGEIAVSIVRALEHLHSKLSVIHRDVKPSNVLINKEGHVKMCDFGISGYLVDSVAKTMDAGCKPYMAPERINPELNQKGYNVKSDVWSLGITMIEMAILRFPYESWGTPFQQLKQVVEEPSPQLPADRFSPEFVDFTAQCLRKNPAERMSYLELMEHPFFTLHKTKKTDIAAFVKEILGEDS
As to the kind of experiment: Inhibition of MEK3 (unknown origin) at 1 uM relative to control; values are per cent of control.

For the next assay, the target named is Casein kinase II (Homo sapiens, UniProt P19784+P67870+P68400). As to the kind of experiment: Inhibition of CK2 (unknown origin) by homogeneous time-resolved fluorescence assay. Format: protein-complex assay. An outline of the steps: (§2)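 Counter-screens by HTRF kinase assays: CDK1/Cyclin B and CDK4/Cyclin D1 in HTRF format, CDK9/Cyclin T1 with a 4eBP1 ULight substrate, and the CK2 tetramer with a TopoII ULight substrate.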

In assay [10] the target is CDC7/DBF4 (Cell division cycle 7-related protein kinase/Activator of S phase kinase) (Homo sapiens, UniProt O00311). The experiment in a line: Inhibition of Cdc7/Dbf4 in human HCT116 cells assessed as reduction of MCM2 phosphorylation after 14 hrs. Format: cell-based, HCT-116. An outline of the steps: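 HCT-116 cells were exposed to inhibitor across a 22-point dose response for 14 h. They were then immunostained for phospho-serine MCM2 using an Alexa Fluor 488 secondary, with a Hoechst nuclear counterstain. The percentage of cells with phospho-MCM2 signal above a threshold was scored by high-content imaging, and IC50 values were derived from that.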

Assay [11] is described as follows: Inhibition of CK1gamma (unknown origin) by TR-FRET assay. Also on record: species or system Homo sapiens. An outline of the steps: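 CK1 isoform inhibition measured in Lance TR-FRET kinase assays, reported as IC50.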
(TR-FRET usually uses a lanthanide donor and a delayed reading to cut background.)

The next assay has as its target CDK9/cyclin T1 (Homo sapiens, UniProt P50750). The experiment in a line: Inhibition of CDK9/Cyclin-T1 (unknown origin) by homogeneous time-resolved fluorescence assay. The format is protein-complex assay. An outline of the steps:
as §2

Assay [12] has as its target Serine/threonine-protein kinase pim-1 (Homo sapiens, UniProt P11309). As to the kind of experiment: Inhibition of Pim1 (unknown origin) by homogeneous time-resolved fluorescence assay. An outline of the steps:
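Pim1 counter-screened biochemically with a homogeneous time-resolved fluorescence (HTRF) kinase assay.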

Assay [13] deals with Cyclin-dependent kinase 1/cyclin B1 (Homo sapiens, UniProt P06493). As to the kind of experiment: Inhibition of CDK1/Cyclin-B (unknown origin) by homogeneous time-resolved fluorescence assay. Format: protein-complex assay. An outline of the steps: as §2
Another assay deals with HCT-116. As to the kind of experiment: Inhibition of DNA synthesis in human HCT116 cells after 2 days by BrdU incorporation assay. The format is functional, cell-based. Particulars: HCT-116, 48 h.
Assay [14] has as its target Cyclin-dependent kinase 4/cyclin D1 (Homo sapiens, UniProt P11802). As to the kind of experiment: Inhibition of CDK4/Cyclin-D1 (unknown origin) by homogeneous time-resolved fluorescence assay. Format: protein-complex assay. An outline of the steps:
as §2

Serine/threonine-protein kinase Nek6 (Homo sapiens), sequence (Q9HC98 whole entry): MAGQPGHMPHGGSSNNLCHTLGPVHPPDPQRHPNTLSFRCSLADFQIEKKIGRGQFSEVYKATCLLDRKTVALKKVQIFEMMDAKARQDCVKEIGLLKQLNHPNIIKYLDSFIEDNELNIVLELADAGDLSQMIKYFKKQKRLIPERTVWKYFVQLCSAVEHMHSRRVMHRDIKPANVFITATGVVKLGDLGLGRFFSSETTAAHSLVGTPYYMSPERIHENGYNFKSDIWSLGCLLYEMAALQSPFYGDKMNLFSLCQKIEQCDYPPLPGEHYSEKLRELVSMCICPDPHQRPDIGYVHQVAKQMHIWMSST
Phosphatidylinositol 4,5-bisphosphate 3-kinase catalytic subunit alpha isoform (Homo sapiens), sequence (P42336 whole entry, canonical isoform): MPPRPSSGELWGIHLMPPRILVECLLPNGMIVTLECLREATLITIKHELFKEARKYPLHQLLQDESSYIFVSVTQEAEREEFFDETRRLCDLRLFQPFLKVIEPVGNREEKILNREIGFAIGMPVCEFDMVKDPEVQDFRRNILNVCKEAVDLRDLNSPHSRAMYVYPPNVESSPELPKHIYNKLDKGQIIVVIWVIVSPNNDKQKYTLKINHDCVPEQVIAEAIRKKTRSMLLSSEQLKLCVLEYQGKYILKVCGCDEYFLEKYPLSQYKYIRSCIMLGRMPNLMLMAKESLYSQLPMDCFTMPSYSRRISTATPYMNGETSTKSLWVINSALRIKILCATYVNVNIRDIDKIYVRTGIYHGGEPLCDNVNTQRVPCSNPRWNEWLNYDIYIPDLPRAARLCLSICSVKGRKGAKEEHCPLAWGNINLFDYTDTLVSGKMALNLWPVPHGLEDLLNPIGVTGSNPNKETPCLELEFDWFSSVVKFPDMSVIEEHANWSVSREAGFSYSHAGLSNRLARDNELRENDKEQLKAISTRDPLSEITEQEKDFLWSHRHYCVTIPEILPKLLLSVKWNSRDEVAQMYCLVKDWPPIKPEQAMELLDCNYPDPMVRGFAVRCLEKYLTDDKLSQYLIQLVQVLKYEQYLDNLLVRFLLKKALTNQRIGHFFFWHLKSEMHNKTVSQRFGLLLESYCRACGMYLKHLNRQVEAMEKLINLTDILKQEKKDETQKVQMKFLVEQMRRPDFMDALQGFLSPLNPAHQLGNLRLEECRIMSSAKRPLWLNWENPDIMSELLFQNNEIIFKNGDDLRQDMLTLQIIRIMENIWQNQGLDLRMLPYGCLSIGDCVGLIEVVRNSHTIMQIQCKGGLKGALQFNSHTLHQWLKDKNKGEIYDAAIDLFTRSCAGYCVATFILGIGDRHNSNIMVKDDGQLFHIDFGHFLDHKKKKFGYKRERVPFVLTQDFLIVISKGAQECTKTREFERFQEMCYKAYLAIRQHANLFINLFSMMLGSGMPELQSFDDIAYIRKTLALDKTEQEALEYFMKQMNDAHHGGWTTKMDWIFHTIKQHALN
MAP kinase-activated protein kinase 2 (Homo sapiens), sequence (P49137 whole entry, looked up): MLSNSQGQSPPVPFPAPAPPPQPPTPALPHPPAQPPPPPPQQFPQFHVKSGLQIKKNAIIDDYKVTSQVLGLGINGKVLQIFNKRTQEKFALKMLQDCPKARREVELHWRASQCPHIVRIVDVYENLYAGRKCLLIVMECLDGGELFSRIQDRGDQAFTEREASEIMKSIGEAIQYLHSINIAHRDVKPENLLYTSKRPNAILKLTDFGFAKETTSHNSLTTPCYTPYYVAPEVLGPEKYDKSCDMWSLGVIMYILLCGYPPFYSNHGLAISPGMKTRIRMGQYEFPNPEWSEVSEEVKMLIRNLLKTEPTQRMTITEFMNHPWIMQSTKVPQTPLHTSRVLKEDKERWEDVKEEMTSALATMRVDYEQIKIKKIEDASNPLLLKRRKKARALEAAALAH
Cyclin-dependent kinase 4/cyclin D1, sequence (P11802 whole entry): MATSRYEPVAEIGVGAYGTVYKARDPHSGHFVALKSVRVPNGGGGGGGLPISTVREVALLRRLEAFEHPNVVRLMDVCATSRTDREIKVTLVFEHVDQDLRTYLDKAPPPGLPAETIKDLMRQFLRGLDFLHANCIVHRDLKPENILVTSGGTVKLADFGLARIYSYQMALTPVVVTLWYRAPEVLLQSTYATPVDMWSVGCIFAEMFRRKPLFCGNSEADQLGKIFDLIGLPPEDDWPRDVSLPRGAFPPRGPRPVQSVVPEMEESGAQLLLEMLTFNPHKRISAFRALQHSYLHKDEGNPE
Cyclin-dependent kinase 4/cyclin D1, sequence (P24385 whole entry, further chain): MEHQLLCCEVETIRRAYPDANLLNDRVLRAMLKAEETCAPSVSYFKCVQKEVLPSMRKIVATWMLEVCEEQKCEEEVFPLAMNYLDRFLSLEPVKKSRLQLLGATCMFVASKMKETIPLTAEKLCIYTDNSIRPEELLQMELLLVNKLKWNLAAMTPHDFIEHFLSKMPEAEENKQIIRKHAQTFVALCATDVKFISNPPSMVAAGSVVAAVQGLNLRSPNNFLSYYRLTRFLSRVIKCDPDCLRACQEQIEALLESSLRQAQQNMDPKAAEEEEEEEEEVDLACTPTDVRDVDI
Serine/threonine-protein kinase pim-1, sequence (P11309 whole entry): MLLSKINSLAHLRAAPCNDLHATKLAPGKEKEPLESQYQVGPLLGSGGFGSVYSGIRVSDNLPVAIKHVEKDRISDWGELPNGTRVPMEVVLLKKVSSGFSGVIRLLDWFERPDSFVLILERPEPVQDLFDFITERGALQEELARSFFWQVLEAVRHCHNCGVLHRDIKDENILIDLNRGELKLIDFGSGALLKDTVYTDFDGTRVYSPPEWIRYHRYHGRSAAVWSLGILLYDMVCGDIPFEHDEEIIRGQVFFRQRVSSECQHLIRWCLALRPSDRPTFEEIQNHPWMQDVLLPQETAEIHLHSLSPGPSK

On to `CCOC(=O)c1sc(-c2ccncc2)nc1O`, for which the residual activity worked out at 65% in assay [1]; 84% in [2]; 83% in assay [3]; 85% in assay [4]; 94% in [5]; 94% in [6]. In [9], the residual activity amounted to 100%. For the same molecule, the residual binding, % of control in [7] and in [8] was 100% throughout.
Broadly, the IC50 is the concentration that inhibits the measured activity by half. Consider `NC(=O)c1sc(-c2ccnc(N)n2)nc1-c1ccc(Cl)cc1Cl`, for which the residual activity in [1] turned out to be 81%; in [2], 100%; in [3], 79%; in assay [4] it was 94%; in assay [5] it was 96%; in assay [6], 68%. The residual activity in assay [9] amounted to 25%. Further, the half-maximal inhibitory concentration (IC50) on Casein kinase II was 29100 nM; in [10], 501 nM; in assay [11], 760 nM; against CDK9/cyclin T1 it was 749 nM; in assay [12], > 1000 nM; in assay [13], > 50000 nM. Further, the IC50 in the assay on HCT-116 is 2600 nM; in [14], > 50000 nM. The residual binding, % of control in assay [7] turned out to be 100%; in assay [8], 78%.
For `COc1ccc(-c2nc(-c3ccnc(N)n3)sc2C(N)=O)c(Cl)c1`, the residual activity came out at 85% in assay [1]; 71% in assay [2]; 80% in assay [3]; 76% in assay [4]; 100% in [5]; 80% in assay [6]. For the same molecule, in [9], the residual activity amounted to 35%. Further, the IC50 on Casein kinase II is 65000 nM; in assay [10], 862 nM; in assay [11], 1900 nM; against CDK9/cyclin T1, 729 nM; in assay [12], > 1000 nM; in assay [13], > 50000 nM. In addition, the results for the IC50 (with HCT-116; in [14]) were 6900 nM and > 50000 nM, respectively. Also, the residual binding, % of control in assay [7] stood at 100%; in assay [8], 83%.
